# An excerpt weighted towards active compounds, which were near 2.6% of everything screened.
# SENP8 block-1: SENP8 (human) protease inhibition; Q96LD8; 0.64% of 360,000 active; recombinant SENP8, Nedd8 substrate fluorescence; inhibition, % at 20 µM; in the data active = inhibition mostly above about 40%, no sharp cut-off; inactive = mostly below about 27%
# UCH37 DUB inh: human UCH37 deubiquitinating enzyme inhibition. purified proteasome/UCH37, Ub-AMC cleavage fluorescence. AID 588478. inhibition, % (test concentration not listed). 0.33% of 330,000 active;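 active = mean inhibition over replicate wells above about 20%, limit read from the data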;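 also: 0% = compound-free wells with enzyme and 100% = wells lacking proteasome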
#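 Schedule: 30 min plus 25 min, room temperature / Material: human UCH37 within purified proteasomes / Technique: AMC fluorescence intensity at 355/460 nm / Buffer or medium: pH 7.4 Tris-HCl (50 mM) with ovalbumin, ATP-MgCl2, DTT / Controls: wells without proteasome as full block, compound-free enzyme plus substrate as uninhibited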
# SENP8 block-2: SENP8 protease inhibition; Q96LD8; purified SENP8, Z-RLRGG-aminoluciferin cleavage, luminescence; inhibition, % at 10 µM; 1.2% of 330,000 active; in the data active = inhibition above about 50%
# SENP7 block: inhibitors of human SENP7 protease; Q9BQF6; recombinant SENP7, Z-RLRGG-aminoluciferin luminescence, 40 min; inhibition, % at 5 µM; 1.5% of 330,000 active;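 active = inhibition above about 50% at the single test dose, limit read from the data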;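 also: plate controls were DMSO with enzyme for no effect and no enzyme buffer wells for full effect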
# SENP6 block: inhibitors of human SENP6 protease | Q9GZR1 | Recombinant SENP6 catalytic domain, aminoluciferin luminescence | inhibition, % at 10 µM | 1.8% of 330,000 active;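 active = inhibition above about 50% at the single tested dose, limit read from the data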;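 also: plate controls were DMSO wells with enzyme for no effect and DMSO wells lacking enzyme for full effect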
# SENP1 FRET inh: SENP1 (human) catalytic domain inhibition; AID 624204; inhibition, % at 10 µM; recombinant SENP1 catalytic domain, CyPet-SUMO1-YPet FRET cleavage; Q9P0U3; 0.21% of 360,000 active;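 active = inhibition at least 30% at 10 µM, raw YFP signal under a set limit, fluorescence ratio 0.5 to 1.5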;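 also: 0% = enzyme with DMSO and 100% = no enzyme wells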
# Target sequence (Q9P0U3 419-644 limits assumed): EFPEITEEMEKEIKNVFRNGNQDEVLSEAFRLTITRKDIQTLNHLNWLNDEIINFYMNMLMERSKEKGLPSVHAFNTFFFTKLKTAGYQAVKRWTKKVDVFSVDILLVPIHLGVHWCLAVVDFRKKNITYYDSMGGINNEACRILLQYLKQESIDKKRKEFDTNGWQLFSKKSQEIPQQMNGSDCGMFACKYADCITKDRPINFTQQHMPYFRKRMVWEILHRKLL
#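 Assay system – human recombinant His6-tagged SENP1 catalytic domain enzyme · Input – SENP1 enzyme, 20 pM final · Buffer or medium – Tris pH 8 buffer plus EDTA, NaCl, BME, BSA, NP40, catalase · Schedule – 50 min reaction at room temperature · Technique – FRET read of cyan and yellow fluorescence · Control set – no-enzyme wells low, DMSO-plus-enzyme wells high control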
# SENP8 conf: confirmation of human SENP8 protease inhibitors | AID 488912 | 40% of 6,200 active | inhibition, % at 12.5 µM | shares compounds with SENP7 block | Recombinant SENP8, Z-RLRGG-aminoluciferin luminescence, 60 min;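 active = mean inhibition across replicates above about 50%, limit read from the data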
# SENP6 conf: confirmation of human SENP6 protease inhibitors | shares compounds with SENP7 block | recombinant SENP6, Z-RLRGG-aminoluciferin luminescence | inhibition, % at 12.5 µM | 58% of 6,200 active | AID 488915
# SENP7 confirm: confirmation of human SENP7 protease inhibitors; shares compounds with SENP7 block; recombinant SENP7, Z-RLRGG-aminoluciferin luminescence, 40 min; inhibition, % at 12.5 µM; 69% of 6,200 active; AID 488917
# Casp3 SENP sel: caspase-3 inhibition (SENP selectivity assay). shares compounds with SENP7 block. purified caspase-3, Z-DEVD-aminoluciferin luminescence, 60 min. inhibition, % at 12.5 µM. 60% of 6,200 active. AID 488918;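 active = mean inhibition above about 50%, limit read from the data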;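 also: plate controls were enzyme with DMSO for no effect and wells without caspase-3 for full effect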
# Target sequence (P42574 28-227 limits assumed): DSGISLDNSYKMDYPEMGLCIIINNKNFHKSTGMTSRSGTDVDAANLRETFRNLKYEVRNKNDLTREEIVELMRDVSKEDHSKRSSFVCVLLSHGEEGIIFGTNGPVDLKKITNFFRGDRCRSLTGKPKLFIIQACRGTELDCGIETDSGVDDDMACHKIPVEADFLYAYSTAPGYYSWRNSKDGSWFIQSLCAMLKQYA
# Luc interf: luminescence interference (SENP counter-screen) | shares compounds with SENP7 block | Pre-incubated SENP8/Z-RLRGG-aminoluciferin, luciferase luminescence interference | inhibition, % at 12.5 µM | 39% of 6,200 active | AID 488919;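 active = mean inhibition above about 50% when retested at one dose, limit read from the data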;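 also: plate controls were DMSO wells with completed reaction for no effect and substrate without enzyme for full effect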
# Starred values were filed as active, the others as inactive; x = no result given.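 The calls were made as follows, unless noted: active = mean inhibition above about 50% in the one-dose retest (limit read from the data); inactive = the rest.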
SMILES,SENP8 block-1,UCH37 DUB inh,SENP8 block-2,SENP7 block,SENP6 block,SENP1 FRET inh,SENP8 conf,SENP6 conf,SENP7 confirm,Casp3 SENP sel,Luc interf
CC(=NO)C(C)NC(=O)c1ccccc1 (centres undefined),x,2,x,x,x,x,x,x,x,x,x
O=C(Nc1ccccc1)OCC1CCCN2CCCCC12 (centres undefined),29,1,-8,-5,-9,1,x,x,x,x,x
O=C(NN=Cc1c[nH]c2c1ccc1ccccc12)c1ccc([N+](=O)[O-])cc1,x,3,x,x,x,x,x,x,x,x,x
Cc1cc(SCC(=O)NN=Cc2ccc(O)cc2O)c(C)cc1Br,x,3,x,x,x,x,x,x,x,x,x
CC(C)Oc1ccc(C(=O)Nc2ccc([N+](=O)[O-])cc2)cc1,35,1,26,86*,61*,1,19,28,15,23,-1
CSc1ccccc1NC(=O)Cn1ccsc1=N,10,0,-8,-9,-10,1,x,x,x,x,x
CC(=NNC(=O)c1cccc(S(=O)(=O)Nc2ccccc2Cl)c1)c1ccc(-n2ccnc2)cc1,x,2,x,x,x,x,x,x,x,x,x
COc1ccc(-c2cc(C(=O)NN=C(C)c3cccnc3)c3cc(C)ccc3n2)cc1OC,x,0,x,x,x,x,x,x,x,x,x
O=C(Nc1ccc2c(c1)CCCN2C(=O)c1ccccc1)c1ccccc1,8,3,78*,83*,84*,3,12,85*,97*,85*,67*
O=C(Nc1ccc2ccccc2c1)c1ccccc1Cl,14,x,x,x,x,0,x,x,x,x,x
C(=C\c1ccc2ccccc2n1)/c1ccccc1,-410,-4,98*,98*,98*,1,99*,101*,104*,99*,97*
CC(=O)c1cnc(Nc2cccc(Cl)c2Cl)s1,-270,5,41,48,53*,-4,62*,58*,86*,61*,5
CCOC(=O)c1cnc(SCCc2ccccc2)nc1N,-2,2,13,28,58*,0,0,25,11,22,32
Cc1ccsc1/C=N/NC(=O)c1ccc2c(c1)OCCO2,7,x,65*,83*,79*,0,84*,79*,95*,90*,81*
Cc1ccc(C(=O)Nc2ccc(C(=O)NN=Cc3ccccn3)cc2)cc1,x,6,x,x,x,x,x,x,x,x,x
Cc1ccc(C(=O)Nc2ccc(C(=O)N3CCCCC3)cc2)o1,3,1,48,78*,66*,0,58*,60*,89*,89*,68*
c1cc2[nH]snc2c2nc(C3CC3)nc12,-100,2,29,28,55*,4,-4,-1,3,35,17
O=C(OCC(=O)N1CCc2ccccc21)c1ccccc1F,10,4,33,43,58*,-2,43,38,76*,64*,5
O=C1C=C(Nc2ccc(O)cc2)C(=O)c2ccccc21,40,6,96*,96*,97*,0,64*,98*,103*,97*,53*
Cc1cccc(/C=N\Nc2cn[nH]c(=O)c2Cl)c1,-193,x,55*,71*,76*,-1,71*,67*,88*,76*,45
Nc1nc(-c2cc3ccccc3o2)cs1,7,3,39,39,71*,0,52*,53*,81*,56*,12
